Most compounds without a hit are left out; they make up all but 4.9% or so of the library.
APP 5'UTR act – activators of APP 5'UTR luciferase reporter, primary screen, SH-SY5Y cells. SH-SY5Y APP 5'UTR luciferase reporter, luminescence; zero percent = DMSO vehicle wells. activation, % at 2 µM. 1% of 190,000 active;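 active = activation above a set limit, based on mean plus 3 SD of controls, cut at about 140% in these data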
STAT3 act-1 – IL-6 driven STAT3 reporter potentiators, primary screen, U3A cells, luciferase, luminescence, MLSCN library; AID 871, 2007; activation (% of control), % at 5.6 µM; 0.91% of 190,000 active; IL-6 STAT3-luciferase reporter; 100% = signal with IL-6 EC80 alone;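 active = activation above the screen-wide mean of compound activation plus 3 SD, cut at about 130% in these data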
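Test system: human U3A cells carrying STAT3-luciferase construct; control set: IL-6-only wells as 100% reference; timing: compound pre-incubation 1 h before IL-6, then 6 h stimulation at 37 °C; also added: IL-6 stimulus at 33 ng/mL final; evaluation: % activation versus median of IL-6-stimulated wells; detection: reporter luminescence signal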
NF-kB neuron act – activators of NF-kB expression in neurons, primary screen, cell-based, HTS | human neuronal cells, NF-kB reporter expression; active compounds read high | fold change at 12.5 µM | 1.6% of 190,000 active; in the data active = fold change above about 3.3
STAT1 act-1 – STAT1 signaling activators, primary screen, cell-based, HTS, luciferase reporter; activation (% of control), % at 5.5 µM; NIH 3T3 STAT1-luciferase reporter, IFN-gamma, luminescence; 100% = IFN-gamma alone, no compound; 2.6% of 200,000 active;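 active = activation above the screen-wide mean activation plus 3 SD, cut at about 130% in these data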
STAT3 blocker – IL-6 driven STAT3 reporter inhibitors, primary screen, U3A cells, luciferase, luminescence, MLSCN library; IL-6 STAT3-luciferase reporter; host cell line lacks STAT1; inhibition, % at 5.5 µM; 0.89% of 190,000 active; AID 862, 2007;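 active = inhibition above the mean inhibition across all screened compounds plus 3 SD, cut at about 44% in these data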
STAT1 inh – STAT1 signaling inhibitors, primary screen, cell-based, HTS, luciferase reporter; inhibition, % at 5.5 µM; 0.35% of 200,000 active; NIH 3T3 STAT1-luciferase reporter, IFN-gamma, luminescence; AID 920, 2007;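 active = inhibition above a set limit, the mean inhibition across all tested compounds plus 3 SD, cut at about 34% in these data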
STAT3 act-2 – STAT3 reporter potentiators, retest of hits, confirmation, U3A cells, luciferase, luminescence. AID 1267, 2008. IL-6 potentiation; U3A cells lack STAT1; 100 means same as IL-6 alone. shares compounds with STAT3 act-1. potentiation (% of control), % at 5.7 µM. 64% of 1,200 active;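 active = percent activation of the STAT3 luciferase reporter above a set limit taken from the earlier primary screen, cut at about 130% in these data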
NFkB act 2 – NF-kB reporter activators in human cells, counter-screen for STAT3 activator project; shares compounds with STAT3 act-1; NF-kappaB reporter activation; activation (% of control), % at 5.7 µM; 11% of 1,200 active; in the data active = activation above about 120%;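 also: reporter induced by TNF-alpha stimulation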
STAT1 act-2 – STAT1 reporter activators, IFN-gamma induced, counter-screen for STAT3 activator project, cell-based, NIH 3T3, luciferase luminescence; AID 1318, 2008; NIH 3T3 STAT1-luciferase reporter; shares compounds with STAT3 act-1; 13% of 1,200 active; activation (% of control), % at 5.7 µM;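 active = activation above the solvent-only control well mean plus 3 SD, set per screening run, cut at about 120% in these data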
Each line names hits and unclear results; the compound was inactive in the other large screens (follow-up assays come after a bar, where shown).

O=C(N/N=C/c1ccc(Cl)cc1Cl)c1n[nH]c2c1CCCC2	none
CCOC(=O)c1c(C)[nH]c(C)c1C(=O)COC(=O)/C=C/c1ccc(Cl)cc1	none
Cc1ccccc1C1c2[nH]c3ccccc3c2CCN1C(=O)c1ccc(=O)n(C)n1 (stereo unspecified)	STAT3 act-1 162.9 | STAT3 act-2 168.8 | NFkB act 2 inactive | STAT1 act-2 inactive
Cc1ccc(-n2c(=O)c3ccccc3n(CC(=O)C(C)(C)C)c2=O)cc1	none
c1ccc2cc(-c3cc4ccccn4c3)ccc2c1	STAT3 act-1 176.9 | STAT3 act-2 inactive | NFkB act 2 inactive | STAT1 act-2 inactive
COc1ccc(C2c3[nH]c4ccccc4c3CCN2C(=O)c2ccc(=O)n(C)n2)c(F)c1 (stereo unspecified)	STAT3 act-1 148.4 | STAT3 act-2 153.5 | NFkB act 2 inactive | STAT1 act-2 inactive
CCOCc1c(C(=O)OCC(=O)Nc2ccc(C)c(S(=O)(=O)N(C)C)c2)oc2ccccc12	none
COCCNC(=O)Cn1cc(C(=S)N2CCOCC2)c2ccccc21	none
COc1ccc(C(=O)Nc2nc(C)c(C(=O)N(C)C)s2)cc1OC	none
Nc1ccc(-c2nc3ccc(N)cc3o2)cc1	none
CN(Cc1cnn(C)c1)Cc1nc(C(c2ccccc2)c2ccccc2)no1	none
O=C1/C(=C\c2ccco2)SC(=S)N1Cc1ccccc1	STAT3 act-1 168 | STAT3 act-2 157 | NFkB act 2 inactive | STAT1 act-2 inactive
COc1ccccc1-c1cc(C(=O)N/N=C/c2cccs2)c2ccccc2n1	STAT3 act-1 138.7 | STAT3 act-2 137.9 | NFkB act 2 inactive | STAT1 act-2 inactive
Cn1c(=O)c(-c2cc(=O)[nH][nH]2)c(O)c2ccccc21	none
Cc1ccc(NC(=O)c2cc(-c3ccccc3)nn2-c2ccccc2)cc1	none
O=C(CSc1ccccc1)Nc1ccncc1	none
CCOC(=O)c1ccc(Cn2c(-c3ccccc3)nnc2-c2ccccc2)o1	none
Oc1ccccc1-c1cc(-c2ccccc2)no1	APP 5'UTR act 255.3, STAT3 act-1 161.7, NF-kB neuron act 12.2 | STAT3 act-2 175.2 | NFkB act 2 124.2 | STAT1 act-2 inactive
O=C1C(Cl)=C(N2CCN(c3ccccc3[N+](=O)[O-])CC2)C(=O)c2ccccc21	STAT3 act-1 144.8 | STAT3 act-2 134.8 | NFkB act 2 inactive | STAT1 act-2 inactive
Cc1ccc(O)c(-c2cc(-c3ccccc3F)[nH]n2)c1	STAT3 act-1 160.3, NF-kB neuron act 4.35 | STAT3 act-2 147.7 | NFkB act 2 inactive | STAT1 act-2 inactive
COc1ccc(CCNc2nc(C)nc3c2oc2ccccc23)cc1OC	none
COC(=O)/C(C#N)=C/c1c[nH]c2ccccc12	STAT3 act-1 146.5 | STAT3 act-2 193.4 | NFkB act 2 128.8 | STAT1 act-2 160.4
O=C(c1ccccc1)N1CCCC(c2nc3c(nnn3Cc3ccccc3)c(=O)[nH]2)C1 (stereo unspecified)	STAT3 act-1 148.0 | STAT3 act-2 inactive | NFkB act 2 inactive | STAT1 act-2 inactive
Cn1ccnc1Sc1ccc(/C=N/NC(=O)c2ccccc2O)cc1[N+](=O)[O-]	STAT3 act-1 149 | STAT3 act-2 177 | NFkB act 2 inactive | STAT1 act-2 124
CCC(C)NCCOc1ccccc1C (stereo unspecified)	none
CCOc1ccccc1NC(=O)c1cc(SC)ccc1Cl	none
O=C(Nc1cccnc1)Nc1ccc2c(c1)OCO2	none
O=c1cc(-c2ccccc2)[nH]n1-c1nc2ccccc2s1	STAT3 act-1 138 | STAT3 act-2 inactive | NFkB act 2 126 | STAT1 act-2 inactive
CCOc1ccccc1NC(=O)Cn1nnc(C(=O)NCc2ccco2)c1N	STAT3 act-1 138.3, NF-kB neuron act 3.68 | STAT3 act-2 inactive | NFkB act 2 141.8 | STAT1 act-2 inactive
CC(=O)N1/C(=C/c2ccc(N(C)C)cc2)C(=O)c2ccccc21	none
CC(C)=C1C2C=CC1C(C(=O)Nc1cccc(C)c1)C2C(=O)O (stereo unspecified)	STAT3 act-1 160.1 | STAT3 act-2 144.9 | NFkB act 2 inactive | STAT1 act-2 inactive
Cc1cccc(C2c3[nH]c4ccccc4c3CCN2C(=O)c2ccc(=O)[nH]c2)n1 (stereo unspecified)	STAT3 act-1 143 | STAT3 act-2 inactive | NFkB act 2 inactive | STAT1 act-2 inactive
Cc1sc2c(c1C)CN(C(C)(C)C)CN2C(=O)c1ccccc1	STAT3 act-1 142 | STAT3 act-2 inactive | NFkB act 2 inactive | STAT1 act-2 inactive
O=C(NCCSCc1ccccc1)c1ccc(F)cc1	none
C/C(N)=C(/C#N)C(=O)CSc1nnc(COc2ccccc2Cl)o1	STAT3 act-1 139 | STAT3 act-2 134 | NFkB act 2 inactive | STAT1 act-2 inactive
COC(=O)c1ccc(NC(=O)c2cccc(C)c2[N+](=O)[O-])cc1	none
O=Cc1ccc(Sc2ncccn2)o1	none
Nc1n[nH]c2ccccc12	STAT3 act-1 136 | STAT3 act-2 141 | NFkB act 2 inactive | STAT1 act-2 inactive
COC(=O)C1CSC(C(=O)OC)N1C(=O)Nc1ccc(Cl)cc1 (stereo unspecified)	none
O=C(NCCc1ccc(Cl)cc1)c1n[nH]c2ccccc12	none
C/C(=N\NC(=O)C1CC1)c1ccccc1O	none
CCOC(=O)c1sc(Nc2nc3c(F)cccc3s2)cc1C	STAT3 act-1 145 | STAT3 act-2 150 | NFkB act 2 134 | STAT1 act-2 inactive
O=C(Cc1ccccc1)NNC(=O)Nc1ccc(Cl)c(Cl)c1	none
O=C(Nc1nnc(-c2ccccc2Cl)o1)c1nc2ccccc2s1	STAT3 act-1 159.1 | STAT3 act-2 139.6 | NFkB act 2 inactive | STAT1 act-2 inactive
Cc1ccccc1NC(=O)/C(C#N)=C\c1ccsc1	none
O=C(Nc1cc(S(=O)(=O)Nc2ccc(Cl)cc2)ccc1N1CCCCC1)c1ccc(F)cc1Cl	none

High-throughput results as filed in PubChem.
